Results reported in ChEMBL document CHEMBL1649165, “Activity profile in vitro of micafungin against Spanish clinical isolates of common and emerging species of yeasts and molds” (2009).
Values after ≈ are worked out from the molar mass of the structure shown. *1 amine or outer side, *2 acyl side, *3 side chain or, on linkers, in order; H or OH if unused. Where a SMILES comes first, the peptide text is derived from it. Bridges are numbered along the chain shown (N, C = ends). [ ]: non-standard residue; d: D form. The star is where a group is joined. pTerphenylCO(4''-OnC5H11) = CCCCCOc1ccc(-c2ccc(-c3ccc(C(=O)*)cc3)cc2)cc1; Orn(4R-OH,5R-OH) = O=C([C@H](C[C@@H](O)[C@@H](O)N[*:3])N[*:1])[*:2]; hTyr(3S-OH,4S-OH) = N[C@H](C(=O)O)[C@H](O)[C@@H](O)c1ccc(O)cc1; Pro(3S-OH,4S-Me) = C[C@H]1CN[C@H](C(=O)O)[C@H]1O; Hyp = O=C(O)[C@@H]1C[C@@H](O)CN1

Assays:
Assay type in all cases: functional
[1] = test system: Cunninghamella bertholletiae; experiment: Antimicrobial activity against Cunninghamella bertholletiae by broth microdilution method
In short: (§1)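 Clinical mould isolates, tested by broth microdilution using the AFST-EUCAST reference method for filamentous fungi. For echinocandins, the endpoint was the minimum effective concentration: the lowest drug concentration giving aberrant hyphal growth, read with an inverted microscope.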

Fusarium solani = experiment: Antimicrobial activity against Fusarium solani by broth microdilution method
In short: (§2)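 Filamentous fungus clinical isolates tested by the AFST-EUCAST reference broth microdilution method for moulds. For echinocandins, the endpoint was the minimum effective concentration: the lowest drug concentration giving aberrant hyphal growth, read with an inverted microscope.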

Aspergillus ustus = experiment: Antimicrobial activity against Aspergillus ustus by broth microdilution method; in short: as §1
Aspergillus = experiment: Antimicrobial activity against Aspergillus spp. by broth microdilution method; in short: as §1
[2] = Antimicrobial activity against Hormographiella aspergillata by broth microdilution method; settings: Coprinopsis cinerea; in short: as §2
Trichosporon ovoides = experiment: Antimicrobial activity against Trichosporon ovoides by broth microdilution method
In short: (§3)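 Nonfermentative yeast clinical isolates (Rhodotorula, Trichosporon) tested by broth microdilution. The EUCAST yeast recommendations were followed strictly, with one minor modification to improve growth. MIC was read as the endpoint.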

Torulaspora delbrueckii = experiment: Antimicrobial activity against Candida coliculosa by broth microdilution method
In short: (§4)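 Clinical isolates from human patients, tested by broth microdilution using the AFST-EUCAST reference procedure for fermentative yeasts. The MIC was read per that reference method.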

Exophiala jeanselmei = experiment: Antimicrobial activity against Exophiala jeanselmei by broth microdilution method
Lichtheimia corymbifera = experiment: Antimicrobial activity against Mycocladus corymbiferus by broth microdilution method; in short: as §2
Trichosporon inkin = experiment: Antimicrobial activity against Trichosporon inkin by broth microdilution method; in short: as §3
Fusarium equiseti = experiment: Antimicrobial activity against Fusarium equiseti by broth microdilution method; in short: as §1
[Candida] inconspicua = Antimicrobial activity against Candida inconspicua by broth microdilution method; settings: Pichia inconspicua; in short: as §4
Clavispora lusitaniae = experiment: Antimicrobial activity against Candida lusitaniae by broth microdilution method; in short: as §4
Candida parapsilosis = experiment: Antimicrobial activity against Candida parapsilosis by broth microdilution method; settings: Lodderomyces parapsilosis; in short: as §4
Geotrichum candidum = experiment: Antimicrobial activity against Galactomyces geotrichum by broth microdilution method
Lomentospora prolificans = experiment: Antimicrobial activity against Scedosporium prolificans by broth microdilution method; in short: as §2
Aspergillus fumigatus = experiment: Antimicrobial activity against Aspergillus fumigatus by broth microdilution method; in short: as §1
Trichosporon asahii = experiment: Antimicrobial activity against Trichosporon asahii by broth microdilution method; in short: as §3
Acremonium sp. = experiment: Antimicrobial activity against Acremonium sp.by broth microdilution method; in short: as §1
Naganishia albida = experiment: Antimicrobial activity against Cryptococcus albidus by broth microdilution method
In short: (§5)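 Clinical isolates of nonfermentative yeasts, tested by broth microdilution following EUCAST recommendations. The only change from that method was a minor modification to improve growth.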

Paecilomyces variotii = experiment: Antimicrobial activity against Paecilomyces variotii by broth microdilution method; in short: as §2
Debaryomyces hansenii = experiment: Antimicrobial activity against Candida famata by broth microdilution method; in short: as §4
Aspergillus sclerotiorum = experiment: Antimicrobial activity against Aspergillus sclerotiorum by broth microdilution method; in short: as §1
Neurospora sitophila = experiment: Antimicrobial activity against Chrysonilia sitophila by broth microdilution method; in short: as §1
Trichosporon jirovecii = experiment: Antimicrobial activity against Trichosporon jirovecii by broth microdilution method; settings: Cutaneotrichosporon jirovecii; in short: as §3
Coprinellus domesticus = experiment: Antimicrobial activity against Hormographiella verticillata by broth microdilution method; in short: as §2
Papiliotrema laurentii = experiment: Antimicrobial activity against Cryptococcus laurentii by broth microdilution method; in short: as §5
Diutina rugosa = experiment: Antimicrobial activity against Candida rugosa by broth microdilution method; in short: as §4
[3] = test system: Kazachstania pintolopesii; experiment: Antimicrobial activity against Candida pintolopesii by broth microdilution method; settings: Arxiozyma pintolopesii; in short: as §4
Scytalidium hyalinum = experiment: Antimicrobial activity against Scytalidium hyalinum by broth microdilution method; settings: Neoscytalidium hyalinum; in short: as §2
Pichia kudriavzevii = experiment: Antimicrobial activity against Candida krusei by broth microdilution method; in short: as §4
Ustilago = experiment: Antimicrobial activity against Ustilago spp by broth microdilution method
Rhizopus arrhizus = experiment: Antimicrobial activity against Rhizopus oryzae by broth microdilution method; in short: as §2
[4] = test system: Meyerozyma guilliermondii; experiment: Antimicrobial activity against Candida guilliermondii by broth microdilution method; in short: as §4
Magnusiomyces capitatus = experiment: Antimicrobial activity against Dipodascus capitatus by broth microdilution method
Candida orthopsilosis = experiment: Antimicrobial activity against Candida orthopsilosis by broth microdilution method; settings: Lodderomyces orthopsilosis; in short: as §4
Fusarium reticulatum = experiment: Antimicrobial activity against Fusarium reticulatum by broth microdilution method; in short: as §2
[5] = test system: Cladophialophora bantiana; experiment: Antimicrobial activity against Cladophialophora bantiana by broth microdilution method; in short: as §1
Cladosporium = experiment: Antimicrobial activity against Cladosporium spp. by broth microdilution method; in short: as §1
[6] = test system: Cryptococcus deneoformans; experiment: Antimicrobial activity against Cryptococcus neoformans var. neoformans by broth microdilution method; in short: as §5

## CCCCCOc1ccc(-c2ccc(-c3ccc(C(=O)N[C@H]4C[C@@H](O)[C@@H](O)NC(=O)[C@@H]5[C@@H](O)[C@@H](C)CN5C(=O)[C@H]([C@@H](C)O)NC(=O)[C@H]([C@H](O)[C@@H](O)c5ccc(O)cc5)NC(=O)[C@@H]5C[C@@H](O)CN5C(=O)[C@H]([C@@H](C)O)NC4=O)cc3)cc2)cc1 [ANIDULAFUNGIN] ({pTerphenylCO(4''-OnC5H11)}-[Orn(4R-OH,5R-OH)]T[Hyp][hTyr(3S-OH,4S-OH)]T[Pro(3S-OH,4S-Me)]; lactam 1-C)
[1]
  MIC50: > 16 µg/mL
  MIC90: > 16 µg/mL
Fusarium solani
  MIC50: > 16 µg/mL
  MIC90: > 16 µg/mL
Aspergillus ustus
  MIC50: 0.06 µg/mL (≈ 0.0526 µM)
  MIC90: 0.25 µg/mL (≈ 0.219 µM)
Aspergillus
  MIC50: 0.06 µg/mL (≈ 0.0526 µM)
  MIC90: 0.25 µg/mL (≈ 0.219 µM)
[2]
  MIC50: > 16 µg/mL
  MIC90: > 16 µg/mL
Trichosporon ovoides
  MIC50: > 16 µg/mL
  MIC90: > 16 µg/mL
Torulaspora delbrueckii
  MIC50: 0.06 µg/mL (≈ 0.0526 µM)
  MIC90: 0.25 µg/mL (≈ 0.219 µM)
Exophiala jeanselmei
  MIC50: 0.03 µg/mL (≈ 0.0263 µM)
  MIC90: 0.06 µg/mL (≈ 0.0526 µM)
Lichtheimia corymbifera
  MIC50: > 16 µg/mL
  MIC90: > 16 µg/mL
Trichosporon inkin
  MIC50: > 16 µg/mL
  MIC90: > 16 µg/mL
Fusarium equiseti
  MIC50: > 16 µg/mL
  MIC90: > 16 µg/mL
[Candida] inconspicua
  MIC50: 0.06 µg/mL (≈ 0.0526 µM)
  MIC90: 0.25 µg/mL (≈ 0.219 µM)
Clavispora lusitaniae
  MIC50: 0.03 µg/mL (≈ 0.0263 µM)
  MIC90: 0.12 µg/mL (≈ 0.105 µM)
Candida parapsilosis
  MIC50: 1 µg/mL (≈ 0.877 µM)
  MIC90: 2 µg/mL (≈ 1.75 µM)
Geotrichum candidum
  MIC50: > 16 µg/mL
  MIC90: > 16 µg/mL
Lomentospora prolificans
  MIC50: 4 µg/mL (≈ 3.51 µM)
  MIC90: > 16 µg/mL
Aspergillus fumigatus
  MIC50: 0.03 µg/mL (≈ 0.0263 µM)
  MIC90: 0.03 µg/mL (≈ 0.0263 µM)
Trichosporon asahii
  MIC50: > 16 µg/mL
  MIC90: > 16 µg/mL
Acremonium sp.
  MIC50: 0.03 µg/mL (≈ 0.0263 µM)
  MIC90: 0.03 µg/mL (≈ 0.0263 µM)
Naganishia albida
  MIC50: > 16 µg/mL
  MIC90: > 16 µg/mL
Paecilomyces variotii
  MIC50: 0.03 µg/mL (≈ 0.0263 µM)
  MIC90: 0.03 µg/mL (≈ 0.0263 µM)
Debaryomyces hansenii
  MIC50: 0.06 µg/mL (≈ 0.0526 µM)
  MIC90: 0.25 µg/mL (≈ 0.219 µM)
Aspergillus sclerotiorum
  MIC50: 0.06 µg/mL (≈ 0.0526 µM)
  MIC90: 0.25 µg/mL (≈ 0.219 µM)
Neurospora sitophila
  MIC50: > 16 µg/mL
  MIC90: > 16 µg/mL
Trichosporon jirovecii
  MIC50: > 16 µg/mL
  MIC90: > 16 µg/mL
Coprinellus domesticus
  MIC50: > 16 µg/mL
  MIC90: > 16 µg/mL
Papiliotrema laurentii
  MIC50: > 16 µg/mL
  MIC90: > 16 µg/mL
Diutina rugosa
  MIC50: 0.06 µg/mL (≈ 0.0526 µM)
  MIC90: 0.25 µg/mL (≈ 0.219 µM)
[3]
  MIC50: 0.06 µg/mL (≈ 0.0526 µM)
  MIC90: 0.25 µg/mL (≈ 0.219 µM)
Scytalidium hyalinum
  MIC50: 0.03 µg/mL (≈ 0.0263 µM)
  MIC90: 0.06 µg/mL (≈ 0.0526 µM)
Pichia kudriavzevii
  MIC50: 0.03 µg/mL (≈ 0.0263 µM)
  MIC90: 0.06 µg/mL (≈ 0.0526 µM)
Ustilago
  MIC50: > 16 µg/mL
  MIC90: > 16 µg/mL
Rhizopus arrhizus
  MIC50: > 16 µg/mL
  MIC90: > 16 µg/mL
[4]
  MIC50: 1 µg/mL (≈ 0.877 µM)
  MIC90: 8 µg/mL (≈ 7.02 µM)
Magnusiomyces capitatus
  MIC50: 2 µg/mL (≈ 1.75 µM)
  MIC90: 4 µg/mL (≈ 3.51 µM)
Candida orthopsilosis
  MIC50: 0.06 µg/mL (≈ 0.0526 µM)
  MIC90: 0.25 µg/mL (≈ 0.219 µM)
Fusarium reticulatum
  MIC50: > 16 µg/mL
  MIC90: > 16 µg/mL
[5]
  MIC50: 0.03 µg/mL (≈ 0.0263 µM)
  MIC90: 0.06 µg/mL (≈ 0.0526 µM)
Cladosporium
  MIC50: 0.03 µg/mL (≈ 0.0263 µM)
  MIC90: 0.06 µg/mL (≈ 0.0526 µM)
[6]
  MIC50: > 16 µg/mL
  MIC90: > 16 µg/mL
